Experimental data: publication PMC10243129 (Proceedings of the National Academy of Sciences of the …, 2023)

Legend:
ATR = conditions: PPPi on ATR ternary product complex; ref [14]; cited from earlier work
human MCM, CblA and ATR = target: T1, human MCM, CblA and ATR (Homo sapiens, UniProt P22033); test: CblA-dependent cob; assay type: biochemical; conditions: cob(II)alamin transfer MCM to ATR, anaerobic, 25 °C, 5 mM ADP or 0.5 mM M-CoA
T1 sequence (P22033 33-750): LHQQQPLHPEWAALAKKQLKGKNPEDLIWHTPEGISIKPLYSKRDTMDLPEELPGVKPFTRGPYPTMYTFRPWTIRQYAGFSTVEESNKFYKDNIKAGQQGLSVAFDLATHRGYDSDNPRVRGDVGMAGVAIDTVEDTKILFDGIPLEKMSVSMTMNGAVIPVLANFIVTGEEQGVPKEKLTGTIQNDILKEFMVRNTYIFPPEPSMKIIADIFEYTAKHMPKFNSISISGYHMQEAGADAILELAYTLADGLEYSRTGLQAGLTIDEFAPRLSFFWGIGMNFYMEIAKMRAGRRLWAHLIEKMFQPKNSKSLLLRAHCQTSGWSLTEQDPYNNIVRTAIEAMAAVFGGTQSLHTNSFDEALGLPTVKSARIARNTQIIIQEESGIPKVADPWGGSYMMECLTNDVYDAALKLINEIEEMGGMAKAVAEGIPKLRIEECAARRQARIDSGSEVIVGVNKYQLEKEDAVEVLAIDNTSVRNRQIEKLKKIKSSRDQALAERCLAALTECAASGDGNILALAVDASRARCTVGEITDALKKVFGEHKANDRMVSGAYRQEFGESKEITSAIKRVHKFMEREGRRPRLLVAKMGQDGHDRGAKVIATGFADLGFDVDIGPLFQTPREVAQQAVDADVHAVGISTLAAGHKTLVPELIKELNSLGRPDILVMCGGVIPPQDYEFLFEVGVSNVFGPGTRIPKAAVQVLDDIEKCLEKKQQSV
Procedure, shortened: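 Recombinant human MCM, CblA and ATR expressed in E. coli. Metabolite (ADP or M-CoA) was added to the MCM solution. A464 was followed for 20 min; transfer extent came from Δε464 5.6 cm⁻¹ mM⁻¹, and kobs from a single-exponential fit.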

human MCM•cob(II)alamin [1] = target: T2, human MCM•cob(II)alamin (Homo sapiens, UniProt P22033); test: Stopped-flow spectroscopy of ADP/ATP binding to MCM•cob
T2 sequence (P22033 33-750): T1 sequence (P22033 33-750)
Procedure, shortened: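 Anaerobic stopped-flow with diode-array detection was run at 25 °C. MCM•cob(II)alamin was preformed from 80 µM cob(II)alamin and 40 µM MCM dimer (stock) in Buffer A for 10 min, then rapidly mixed with 0.25–2.5 mM ADP or ATP. A460 traces were fitted to a single exponential for kobs. kon came from linear regression of kobs on metabolite concentration, and koff from titration Kd and kon.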

[2] = target: T3, Mycobacterium tuberculosis MCM (Mycobacterium tuberculosis, UniProt P9WJK5); test: Kinetics of M. tuberculosis MCM•cob; assay type: biochemical; conditions: in air
T3 sequence (P9WJK5 1-750): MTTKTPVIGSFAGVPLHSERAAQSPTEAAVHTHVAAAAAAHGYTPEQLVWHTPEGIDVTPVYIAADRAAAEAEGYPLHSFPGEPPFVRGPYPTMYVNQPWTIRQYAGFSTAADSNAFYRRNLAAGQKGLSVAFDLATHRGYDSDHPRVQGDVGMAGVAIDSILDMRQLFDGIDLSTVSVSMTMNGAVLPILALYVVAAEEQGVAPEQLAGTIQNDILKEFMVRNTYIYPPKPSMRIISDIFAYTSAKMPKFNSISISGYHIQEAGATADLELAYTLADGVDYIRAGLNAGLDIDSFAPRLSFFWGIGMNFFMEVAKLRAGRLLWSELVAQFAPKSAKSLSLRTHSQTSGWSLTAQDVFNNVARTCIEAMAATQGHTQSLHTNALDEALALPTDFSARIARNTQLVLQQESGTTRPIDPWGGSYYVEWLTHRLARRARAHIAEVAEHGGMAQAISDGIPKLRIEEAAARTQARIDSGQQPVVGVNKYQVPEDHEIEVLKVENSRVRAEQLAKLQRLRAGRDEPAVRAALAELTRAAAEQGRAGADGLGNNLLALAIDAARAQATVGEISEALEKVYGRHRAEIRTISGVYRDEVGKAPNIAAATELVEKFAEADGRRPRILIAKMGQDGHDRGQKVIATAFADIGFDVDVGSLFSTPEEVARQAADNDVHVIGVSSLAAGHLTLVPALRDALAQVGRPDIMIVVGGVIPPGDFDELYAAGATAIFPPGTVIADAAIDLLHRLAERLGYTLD
T3 sequence (P9WJK7 1-615 partner): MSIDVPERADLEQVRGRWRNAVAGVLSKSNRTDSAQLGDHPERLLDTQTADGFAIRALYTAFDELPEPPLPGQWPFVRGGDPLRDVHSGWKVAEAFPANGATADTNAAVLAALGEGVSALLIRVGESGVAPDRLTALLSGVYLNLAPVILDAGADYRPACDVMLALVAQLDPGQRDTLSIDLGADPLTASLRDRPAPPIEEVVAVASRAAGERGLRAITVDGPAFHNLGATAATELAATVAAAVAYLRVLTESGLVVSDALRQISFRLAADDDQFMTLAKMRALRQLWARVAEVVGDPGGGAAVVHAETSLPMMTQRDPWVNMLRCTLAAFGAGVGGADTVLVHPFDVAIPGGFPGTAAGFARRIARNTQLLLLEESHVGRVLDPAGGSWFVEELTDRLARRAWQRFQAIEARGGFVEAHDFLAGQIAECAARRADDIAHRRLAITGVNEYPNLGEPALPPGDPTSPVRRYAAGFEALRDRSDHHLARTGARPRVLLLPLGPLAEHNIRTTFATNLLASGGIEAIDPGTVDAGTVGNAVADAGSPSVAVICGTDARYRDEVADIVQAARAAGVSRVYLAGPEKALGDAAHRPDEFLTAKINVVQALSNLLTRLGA

human MCM•cob(II)alamin [3] = target: T2, human MCM•cob(II)alamin; test: Metabolite binding to MCM•cob
Procedure, shortened: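 Cob(II)alamin was made by photolysis of 1.2 mM AdoCbl (stock) in anaerobic water and quantified with ε474 9.2 cm⁻¹ mM⁻¹. Work was done in an anaerobic chamber (<0.2 ppm O₂) with 40 µM cob(II)alamin and 20 µM MCM dimer in Buffer A at 20 °C. For the screen, metabolites were added at 5 mM and spectra recorded after 15 min. For Kd, metabolite was titrated, A460 read after 10 min, and data fitted to a quadratic binding equation.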

human MCM = target: T4, human MCM (Homo sapiens, UniProt P22033); test: Kinetics of human MCM•cob; assay type: biochemical; conditions: absence of ligands, in air, 25 °C
T4 sequence (P22033 33-750): T1 sequence (P22033 33-750)
Procedure, shortened: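 The MCM•cob(II)alamin sample (40 µM cob(II)alamin, 20 µM MCM dimer) was prepared in anaerobic Buffer A at pH 7.5. Oxidation was started by twofold dilution with aerobic buffer. H₂OCbl formation was followed as the rise in absorbance at 350 nm versus time, giving kobs.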

human ATR = target: T5, human ATR (Homo sapiens, UniProt Q96EY8); test: ATP-triggered release of AdoCbl from ATR into solution; assay type: biochemical; conditions: ATR•AdoCbl without PPPi, confirmed after separation with a 10 kDa cutoff filter
T5 sequence (Q96EY8 33-250): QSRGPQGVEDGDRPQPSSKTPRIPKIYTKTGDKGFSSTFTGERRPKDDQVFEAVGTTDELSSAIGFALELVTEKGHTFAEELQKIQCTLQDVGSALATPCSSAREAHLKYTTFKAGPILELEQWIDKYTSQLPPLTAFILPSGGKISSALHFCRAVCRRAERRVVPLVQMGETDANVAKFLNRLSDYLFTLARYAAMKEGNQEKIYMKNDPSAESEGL

SMILES: O=P(O)(O)OP(=O)(O)OP(=O)(O)O [PPPi, sodium triphosphate pentabasic]
- Kd (ATR): < 0.4 µM

SMILES: Nc1ncnc2c1ncn2[C@@H]1O[C@H](COP(=O)(O)OP(=O)(O)O)[C@@H](O)[C@H]1O [ADP, adenosine diphosphate]
- Rate of transfer (kobs) (human MCM, CblA and ATR): 0.24 ± 0.01 min⁻¹
- fold higher kon of ADP versus ATP (human MCM•cob(II)alamin [1]; ADP vs ATP): ~ 100 fold
- rate of ADP binding relative to oxidation of cob(II)alamin on MCM (human MCM•cob(II)alamin [1]; assuming a cellular ADP concentration of 6 mM): ~ 600 fold
- Effect on oxidation of cob(II)alamin bound to M. tuberculosis MCM [2]: prevented
- Kd (human MCM•cob(II)alamin [3]): 44 ± 4.2 µM

SMILES: C[C@H]1O[C@@H](n2cnc3c(N)ncnc32)[C@H](O)[C@@H]1O [5′-dAdo, 5′-deoxyadenosine]
- Kd (human MCM•cob(II)alamin [3]): 4.2 ± 2.1 µM

SMILES: C/C1=C2/[N-][C@H]([C@H](CC(N)=O)[C@@]2(C)CCC(=O)NC[C@@H](C)OP(=O)([O-])O[C@H]2[C@@H](O)[C@@H](n3cnc4cc(C)c(C)cc43)O[C@@H]2CO)[C@]2(C)N=C(/C(C)=C3N=C(/C=C4N=C1[C@@H](CCC(N)=O)C\4(C)C)[C@@H](CCC(N)=O)[C@]\3(C)CC(N)=O)[C@@H](CCC(N)=O)[C@]2(C)CC(N)=O.[Co+2] [cob(II)alamin]
- kobs of oxidation of MCM-bound cob(II)alamin to H2OCbl (human MCM): 0.08 min⁻¹

SMILES: Nc1ncnc2c1ncn2[C@@H]1O[C@H](COP(=O)(O)OP(=O)(O)OP(=O)(O)O)[C@@H](O)[C@H]1O [ATP, adenosine triphosphate]
- AdoCbl released from ATR into solution (human ATR): 40%
- Kd (human MCM•cob(II)alamin [3]): 30 ± 5 µM

SMILES: CC(C)(COP(=O)(O)OP(=O)(O)OC[C@H]1O[C@@H](n2cnc3c(N)ncnc32)[C@H](O)[C@@H]1OP(=O)(O)O)[C@@H](O)C(=O)NCCC(=O)NCCS [CoA, Coenzyme A]
- Rate of transfer (kobs) (human MCM, CblA and ATR): 0.92 ± 0.06 min⁻¹
- Kd (human MCM•cob(II)alamin [3]): 118 ± 13 µM
